Assay results collected from several papers.
Each line is one published result; the experiments were not run side by side.

COc1ccc(C=NNC(=S)N[N+](=O)[O-])cc1OC — IC50 (Leishmania tropica; parasite growth; J774.A1; 72 h, intracellular, amastigote): 775 µM
CCOc1nc2cccc(C(=O)O)c2n1Cc1ccc(-c2ccccc2-c2nnn[nH]2)cc1 — IC50 (Severe acute respiratory syndrome coronavirus 2; viral replication, inhibitor; Calu-3; replicon): 1.05 µM
N.N.[Cl][Pt][Cl] — inhibition (NALM-6; cell growth or viability, ATP luminescence; 10 µM, 72 h): 97%
COc1cnc(OC)n2nc(NS(=O)(=O)c3c(OCC(F)F)cccc3C(F)(F)F)nc12 — inhibition (L02; cell growth or viability, CCK-8; 0.78 µM, 72 h): 0%
COc1ncc(-c2cn([C@@H]3O[C@](F)(CO)[C@@H](O)[C@H]3O)cn2)c(N)n1 — IC50 (Severe acute respiratory syndrome coronavirus 2; viral replication, inhibitor; A549-ACE2; 24 h): > 100 µM
Cc1ccc(C=NNC(=S)N[N+](=O)[O-])cc1 — IC50 (Leishmania tropica; parasite growth; J774.A1; 72 h, intracellular, amastigote): 331 µM
Cc1ccc(NC(=O)C2(c3ccc4c(c3)OC(F)(F)O4)CC2)nc1-c1cccc(C(=O)O)c1 — IC50 (Severe acute respiratory syndrome coronavirus 2; viral replication, inhibitor; Calu-3; replicon): 0.458 µM
Nc1ncncc1-c1cn([C@@H]2O[C@](F)(CO)[C@@H](O)[C@H]2O)cn1 — IC50 (Severe acute respiratory syndrome coronavirus 2; viral replication, inhibitor; A549-ACE2; 24 h): > 100 µM
CC1=NN(c2ccc(C)c(C)c2)C(=O)/C1=N\Nc1cccc(-c2cccc(C(=O)O)c2)c1O — IC50 (Severe acute respiratory syndrome coronavirus 2; viral replication, inhibitor; Calu-3; replicon): 4.55 µM
COc1nc(N)ncc1-c1cn([C@@H]2O[C@](F)(CO[P@@](=O)(N[C@@H](C)C(=O)OC(C)C)Oc3ccccc3)[C@@H](OC(=O)C(C)C)[C@H]2OC(=O)C(C)C)cn1 — IC50 (Severe acute respiratory syndrome coronavirus 2; viral replication, inhibitor; A549-ACE2; 24 h): 12.5 µM
CC(=O)O[C@H]1C(=O)[C@@]2(C)[C@H]([C@H](OC(=O)c3ccccc3)[C@]3(O)C[C@H](OC(=O)[C@H](O)[C@@H](NC(=O)c4ccccc4)c4ccccc4)C(C)=C1C3(C)C)[C@]1(OC(C)=O)CO[C@@H]1C[C@@H]2O — inhibition (L02; cell growth or viability, CCK-8; 12.5 µM, 72 h): > 90%
O=[N+]([O-])NC(=S)NN=Cc1ccc(Br)cc1 — IC50 (Leishmania tropica; parasite growth, MTT; 72 h, promastigote): 1240 µM
Nc1ncc(-c2cn([C@@H]3O[C@](F)(CO)[C@@H](O)[C@H]3O)cn2)cn1 — IC50 (Severe acute respiratory syndrome coronavirus 2; viral replication, inhibitor; A549-ACE2; 24 h): > 100 µM
Cc1c(O)cccc1C(=O)N[C@@H](CSc1ccccc1)[C@H](O)CN1C[C@H]2CCCC[C@H]2C[C@H]1C(=O)NC(C)(C)C — IC50 (Severe acute respiratory syndrome coronavirus 2; viral replication, inhibitor; Caco-2; replicon): 1.91 µM
